{"source": "ChEMBL document CHEMBL1145117", "about": "“Structures and cytotoxic properties of trichoverroids and their macrolide analogues produced by saltwater culture of Myrothecium verrucaria” (J Med Chem, 2003)", "key": {"NCI-H125": {"test_system": "NCI-H125", "test": "Selectivity was evaluated against human ZH125 lung non small cell carcinoma cell lines-CEM lymphocytic leukemia cell lines at a concentration of 550 ug/mL", "format": "functional", "in_short": "(§1)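 Disk diffusion soft agar colony formation assay with zone units read for murine L1210, C38 and CFU-GM (bone marrow) cells and for human H116, H125 and CEM cells. Selectivity is the zone-unit difference between the paired cell lines. A solid tumor minus leukemia or normal difference above 250 units counts as solid tumor selective.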"}, "NCI-H522": {"test_system": "NCI-H522", "test": "In vitro antitumor activity against NSCL NCI-H522 tumor cell lines", "format": "functional, cell-based, Homo sapiens", "settings": "Homo sapiens, NCI-H522"}, "COLO 205": {"test_system": "COLO 205", "test": "In vitro antitumor activity against colon COLO 205 tumor cell lines", "format": "functional, cell-based, Homo sapiens", "settings": "Homo sapiens, COLO 205"}, "MDA-N": {"test_system": "MDA-N", "test": "In vitro antitumor activity against breast MDA-N tumor cell lines", "format": "functional, cell-based, Homo sapiens", "settings": "Homo sapiens, MDA-N"}, "MCF7": {"test_system": "MCF7", "test": "In vitro antitumor activity against breast MCF-7 tumor cell lines", "format": "functional, cell-based, Homo sapiens", "settings": "Homo sapiens, MCF7"}, "MC-38 [1]": {"test_system": "MC-38", "test": "Selectivity was evaluated against Murine tumor ZC38 colon adenocarcinoma cell lines- ZL1210 lymphocytic leukemia cell lines at a concentration of 550 ug/mL", "format": "functional, Mus musculus", "in_short": "as §1"}, "M14": {"test_system": "M14", "test": "In vitro antitumor activity against melanoma M14 tumor cell lines", "format": "functional, cell-based, Homo sapiens", "settings": "Homo sapiens, M14"}, "A549": {"test_system": "A549", "test": "In vitro antitumor activity against NSCL A549/ATCC tumor cell lines", "format": "functional, cell-based, Homo sapiens", "settings": "Homo sapiens, A549"}, "[2]": {"test": "Selectivity was evaluated against human ZH116 colon cell lines-CEM lymphocytic leukemia cell lines at a concentration of 550 ug/mL", "format": "functional", "in_short": "as §1"}, "SK-MEL-2": {"test_system": "SK-MEL-2", "test": "In vitro antitumor activity against melanoma SK-MEL-2 tumor cell lines", "format": "functional, cell-based, Homo sapiens", "settings": "Homo sapiens, SK-MEL-2"}, "RXF 393": {"test_system": "RXF 393", "test": "In vitro antitumor activity against renal RXF 393 tumor cell lines", "format": "functional, cell-based, Homo sapiens", "settings": "Homo sapiens, RXF 393"}, "[3]": {"test": "Activity relative to compound 3 (set to 1.0) was evaluated against H116 colon tumor cell lines", "format": "functional, Homo sapiens", "in_short": "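Disk diffusion soft agar colony formation assay on human H116 colon tumor cells, with 15 µL of sample applied to a disk and zone units read. Relative activity = (dilution required for 500 zone units × 100)/(mg/mL), normalised to a reference compound set at 1.0.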"}, "HL-60": {"test_system": "HL-60", "test": "In vitro antitumor activity against leukemia HL-60(TB) tumor cell lines", "format": "functional, cell-based, Homo sapiens", "settings": "Homo sapiens, HL-60"}, "UACC-62": {"test_system": "UACC-62", "test": "In vitro antitumor activity against melanoma UACC-62 tumor cell lines", "format": "functional, cell-based, Homo sapiens", "settings": "Homo sapiens, UACC-62"}, "NCI-H226": {"test_system": "NCI-H226", "test": "In vitro antitumor activity against NSCL NCI-H226 tumor cell lines", "format": "functional, cell-based, Homo sapiens", "settings": "Homo sapiens, NCI-H226"}, "786-0": {"test_system": "786-0", "test": "In vitro antitumor activity against renal 786-0 tumor cell lines", "format": "functional, cell-based, Homo sapiens", "settings": "Homo sapiens"}, "A498": {"test_system": "A498", "test": "In vitro antitumor activity against renal A498 tumor cell lines", "format": "functional, cell-based, Homo sapiens", "settings": "Homo sapiens, A498"}, "L1210": {"test_system": "L1210", "test": "Selectivity was evaluated murine tumor against ZL1210 lymphocytic leukemia cell lines- ZCFU-GM normal bone marrow cell lines at a concentration of 550 ug/mL", "format": "functional, Mus musculus", "in_short": "as §1"}, "MOLT-4": {"test_system": "MOLT-4", "test": "In vitro antitumor activity against leukemia MOLT-4 tumor cell lines", "format": "functional, cell-based, Homo sapiens", "settings": "Homo sapiens, MOLT-4"}, "MC-38 [4]": {"test_system": "MC-38", "test": "Selectivity was evaluated against murine tumor ZC38 colon adenocarcinoma cell lines- ZCFU-GM normal bone marrow cell lines at a concentration of 550 ug/mL", "format": "functional, Mus musculus", "in_short": "as §1"}, "CCRF-CEM": {"test_system": "CCRF-CEM", "test": "In vitro antitumor activity against leukemia CCRF-CEM tumor cell lines", "format": "functional, cell-based, Homo sapiens", "settings": "Homo sapiens, CCRF-CEM"}, "MDA-MB-435": {"test_system": "MDA-MB-435", "test": "In vitro antitumor activity against breast MDA-MB-435 tumor cell lines", "format": "functional, cell-based, Homo sapiens", "settings": "Homo sapiens, MDA-MB-435"}, "Homo sapiens": {"species_on_record": "Homo sapiens", "test": "Concentration giving 500 zone units against H116 colon tumor cell lines", "format": "functional", "in_short": "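Disk diffusion soft agar colony formation assay on human H116 colon tumor cells. Each sample was applied to a disk as 15 µL, and activity was read as zone units. The value is the sample concentration that gave 500 zone units.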"}, "HCT-15": {"test_system": "HCT-15", "test": "In vitro antitumor activity against colon HCT-15 tumor cell lines", "format": "functional, cell-based, Homo sapiens", "settings": "Homo sapiens, HCT-15"}, "HCT-116": {"test_system": "HCT-116", "test": "In vitro antitumor activity against colon HCT116 tumor cell lines", "format": "functional, cell-based, Homo sapiens", "settings": "Homo sapiens, HCT-116"}}}
{"compound": "C/C1=C\\C(=O)OC[C@]23CC[C@](C)(O)[C@H]4C[C@@]5(O)[C@H](O[C@H]42)[C@H](O)[C@@H](OC(=O)/C=C\\C=C\\[C@@H]2O[C@H](C1)O[C@H]2C)[C@]35C", "note": "[Miophytocen C]", "values": [{"measurement": "Selectivity", "setting": "NCI-H125", "value": -50, "unit": "zone unit"}, {"measurement": "IC50", "setting": "NCI-H522", "value": "> 10", "unit": "µM"}, {"measurement": "IC50", "setting": "COLO 205", "value": "> 10", "unit": "µM"}, {"measurement": "IC50", "setting": "MDA-N", "value": "> 10", "unit": "µM"}, {"measurement": "IC50", "setting": "MCF7", "value": "> 10", "unit": "µM"}, {"measurement": "Selectivity", "setting": "MC-38 [1]", "value": -350, "unit": "zone unit"}, {"measurement": "IC50", "setting": "M14", "value": "> 10", "unit": "µM"}, {"measurement": "IC50", "setting": "A549", "value": "> 10", "unit": "µM"}, {"measurement": "Selectivity", "setting": "[2]", "value": -50, "unit": "zone unit"}, {"measurement": "IC50", "setting": "SK-MEL-2", "value": "> 10", "unit": "µM"}, {"measurement": "IC50", "setting": "RXF 393", "value": "> 10", "unit": "µM"}, {"measurement": "Relative activity", "setting": "[3]", "value": 1}, {"measurement": "IC50", "setting": "HL-60", "value": "> 10", "unit": "µM"}, {"measurement": "IC50", "setting": "UACC-62", "value": "> 10", "unit": "µM"}, {"measurement": "IC50", "setting": "NCI-H226", "value": "> 10", "unit": "µM"}, {"measurement": "IC50", "setting": "786-0", "value": "> 10", "unit": "µM"}, {"measurement": "IC50", "setting": "A498", "value": "> 10", "unit": "µM"}, {"measurement": "Selectivity", "setting": "L1210", "value": 300, "unit": "zone unit"}, {"measurement": "IC50", "setting": "MOLT-4", "value": "> 10", "unit": "µM"}, {"measurement": "Selectivity", "setting": "MC-38 [4]", "value": -50, "unit": "zone unit"}, {"measurement": "IC50", "setting": "CCRF-CEM", "value": "> 10", "unit": "µM"}, {"measurement": "IC50", "setting": "MDA-MB-435", "value": "> 10", "unit": "µM"}, {"measurement": "Concentration", "setting": "Homo sapiens", "value": 550, "unit": "µg/mL"}, {"measurement": "IC50", "setting": "HCT-15", "value": "> 10", "unit": "µM"}, {"measurement": "IC50", "setting": "HCT-116", "value": "> 10", "unit": "µM"}]}
